In ChEMBL document CHEMBL4610044, “Synthesis and biological evaluation of novel indole-pyrazoline hybrid derivatives as potential topoisomerase 1 inhibitors” (Bioorg Med Chem Lett, 2020) one finds Activity and Kd data, which are given here for 24 molecules.

Activity calls are given as the source filed them. The calls are words filed in the database; no cut-off is given here. Some results are limits rather than exact numbers.

Experiment [1] concerns the target T1, DNA topoisomerase 1 (Homo sapiens) (UniProt P11387).
T1 sequence (whole entry): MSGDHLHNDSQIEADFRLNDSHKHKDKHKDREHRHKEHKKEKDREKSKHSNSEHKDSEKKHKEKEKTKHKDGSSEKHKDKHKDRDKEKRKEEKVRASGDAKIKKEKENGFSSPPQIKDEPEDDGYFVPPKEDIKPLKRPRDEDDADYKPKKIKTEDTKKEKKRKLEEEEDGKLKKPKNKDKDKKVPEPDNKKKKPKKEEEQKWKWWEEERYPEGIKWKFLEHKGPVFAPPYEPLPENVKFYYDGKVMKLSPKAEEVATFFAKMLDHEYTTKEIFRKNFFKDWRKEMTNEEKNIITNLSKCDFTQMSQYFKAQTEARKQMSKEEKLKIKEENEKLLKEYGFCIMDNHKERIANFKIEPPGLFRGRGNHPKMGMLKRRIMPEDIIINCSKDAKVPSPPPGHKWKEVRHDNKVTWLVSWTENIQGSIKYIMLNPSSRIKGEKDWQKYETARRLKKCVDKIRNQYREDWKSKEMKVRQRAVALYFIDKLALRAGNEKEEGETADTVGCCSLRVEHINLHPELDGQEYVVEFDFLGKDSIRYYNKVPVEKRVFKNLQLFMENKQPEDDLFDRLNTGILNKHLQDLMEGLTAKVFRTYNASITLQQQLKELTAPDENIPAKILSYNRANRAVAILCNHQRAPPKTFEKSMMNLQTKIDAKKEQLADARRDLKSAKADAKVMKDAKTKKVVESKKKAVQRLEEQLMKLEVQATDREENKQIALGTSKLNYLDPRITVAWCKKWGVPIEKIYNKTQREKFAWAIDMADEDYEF
Put plainly: Poison activity at Top1 (unknown origin) assessed as decrease in relaxed supercoiled DNA at 25 uM by […] based agarose gel electrophoresis relative to control. The arrangement: scale not given: the % may be the effect or the level left.

The test system of experiment [2] is Supercoiled DNA. Put plainly: Binding affinity to supercoiled DNA (unknnown origin) at 50 uM by SPR assay. The format is nucleic-acid assay. For orientation: Surface plasmon resonance follows binding to a sensor surface in real time, without labels.
Experiment [3] concerns the target T1, DNA topoisomerase 1 (Homo sapiens). Nature of the experiment: Poison activity at Top1 (unknown origin) assessed as increase in supercoiled DNA at 125 uM by ethidium bromide staining based agarose gel electrophoresis relative to control.
The target in experiment [4] is Supercoiled DNA. Put plainly: Binding affinity to supercoiled DNA (unknown origin) by SPR assay. The format is nucleic-acid assay.
For experiment [5], the system named is DNA. Put plainly: Binding affinity at Escherichia coli pBR322 DNA assessed as unwinding of supercoiled DNA incubated for 30 mins in presence of topoisomerase 1 by agarose gel based electrophoresis. The format is nucleic-acid assay.
The target in experiment [6] is T1, DNA topoisomerase 1 (Homo sapiens). Put plainly: Poison activity at Top1 (unknown origin) assessed as decrease in relaxed supercoiled DNA at 300 uM. The gist of the method:
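The screen used a Top1-mediated relaxation assay, with compounds at 300 µM and camptothecin as positive control. Supercoiled and relaxed/Top1-bound DNA were resolved as separate bands on agarose gel.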

The target is the same in experiment [7]. Put plainly: Poison activity at Top1 (unknown origin) assessed as increase in supercoiled DNA by ethidium bromide staining based agarose gel electrophoresis. The gist of the method:
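In a semi-quantitative Top1 relaxation assay, compound was tested at several concentrations, including 25 and 125 µM, and camptothecin at 1, 5, 25 and 125 µM. Supercoiled DNA was quantified from gel bands as a percentage of total DNA.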

The target is the same in experiment [8]. Put plainly: Poison activity at Top1 (unknown origin) assessed as increase in supercoiled DNA at 25 uM by […] relative to control.

A word on the Kd: it is a measure of binding affinity in units of concentration.

In the case of `O=S(=O)(c1cccc2ccccc12)n1cc(C2=NN(c3ccccc3)C(c3ccc(Cl)cc3)C2)c2ccccc21` (stereo not drawn), in experiment [1], the Activity is < 40%. Moreover, in experiment [2], the result was inactive.

Turning to `Cc1ccc(S(=O)(=O)n2cc(C3=NN(c4ccccc4)C(c4ccccc4)C3)c3ccccc32)cc1` (stereo not drawn), the Activity in experiment [1] lay in the range of 40 to 79%. Moreover, the outcome in experiment [2] was inactive.

Turning to `COc1cc(C2CC(c3cn(S(=O)(=O)c4ccc(C)cc4)c4ccccc34)=NN2c2ccccc2)cc(OC)c1OC` (stereo not drawn), the Activity in experiment [1] lay in the range of 40 to 79%. Further, in experiment [2], the result was inactive.

With `CC[C@@]1(O)C(=O)OCc2c1cc1n(c2=O)Cc2cc3ccccc3nc2-1`, the Activity in experiment [3] is 48%.

For `COc1ccc(C2CC(c3cn(S(=O)(=O)c4cccc5ccccc45)c4ccccc34)=NN2c2ccccc2)cc1` (stereo not drawn), the Activity in experiment [1] is < 40%. For the same molecule, in experiment [2], the result was inactive.

As to `CC[n+]1c(-c2ccccc2)c2cc(N)ccc2c2ccc(N)cc21` [HOMIDIUM BROMIDE], the Kd in experiment [4] worked out at 1200 nM. The outcome in experiment [5] was Active.

In the case of `Cc1ccc(S(=O)(=O)n2cc(C3=NN(c4ccccc4)C(c4cccc5ccccc45)C3)c3ccccc32)cc1` (stereo not drawn), the Activity in experiment [1] is 40 to 79%. Moreover, in experiment [2], the outcome was inactive.

For the molecule `O=S(=O)(c1cccc2ccccc12)n1cc(C2=NN(c3ccccc3)C(c3cccc4ccccc34)C2)c2ccccc21` (stereo not drawn), in experiment [1], the Activity was < 40%. In addition, in experiment [2], the outcome was inactive.

Regarding `O=S(=O)(c1ccccc1)n1cc(C2=NN(c3ccccc3)C(c3ccccc3)C2)c2ccccc21` (stereo not drawn), the Activity in experiment [1] was in the range of 40 to 79%. The result in experiment [2] was inactive.

For the molecule `COc1cc(C2CC(c3cn(S(=O)(=O)c4ccccc4)c4ccccc34)=NN2c2ccccc2)cc(OC)c1OC` (stereo not drawn), the Activity in experiment [1] was in the range of 40 to 79%. For the same molecule, the result in experiment [2] was inactive.

For the molecule `O=S(=O)(c1ccccc1)n1cc(C2=NN(c3ccccc3)C(c3ccccc3Br)C2)c2ccccc21` (stereo not drawn), the Activity in experiment [1] is < 40%. Also, in experiment [2], the result was inactive.

Take `Brc1ccccc1C1CC(c2c[nH]c3ccccc23)=NN1c1ccccc1` (stereo not drawn): in experiment [6], the result was Active. The Activity in experiment [1] is < 40%. Further, in experiment [2], the result was inactive.

As to `CC(C)c1ccc(C2CC(c3cn(S(=O)(=O)c4cccc5ccccc45)c4ccccc34)=NN2c2ccccc2)cc1` (stereo not drawn), the Activity in experiment [1] fell in the range of 40 to 79%. The result in experiment [2] was inactive.

In the case of `Cc1ccc(S(=O)(=O)n2cc(C3=NN(c4ccccc4)C(c4ccccc4Br)C3)c3ccccc32)cc1` (stereo not drawn), in experiment [1], the Activity was < 40%. Moreover, the result in experiment [2] was inactive.

Consider `Cc1ccc(S(=O)(=O)n2cc(C3=NN(c4ccccc4)C(c4ccc(C(C)C)cc4)C3)c3ccccc32)cc1` (stereo not drawn), for which the Activity in experiment [1] was < 40%. Besides, the result in experiment [2] was inactive.

For `O=[N+]([O-])c1cccc(C2CC(c3cn(S(=O)(=O)c4ccccc4)c4ccccc34)=NN2c2ccccc2)c1` (stereo not drawn), the Activity in experiment [1] was < 40%. In experiment [2], the outcome was inactive.

For `O=S(=O)(c1ccccc1)n1cc(C2=NN(c3ccccc3)C(c3cccc4ccccc34)C2)c2ccccc21` (stereo not drawn), the Activity in experiment [1] is > 80%; in experiment [7] it was “Dose-dependent effect”; in experiment [8], 61%; in experiment [3], 74%. Also, the outcome in experiment [2] and in experiment [5] was inactive.

As to `CC(C)c1ccc(C2CC(c3cn(S(=O)(=O)c4ccccc4)c4ccccc34)=NN2c2ccccc2)cc1` (stereo not drawn), the Activity in experiment [1] was 40 to 79%. Moreover, the result in experiment [2] was inactive.

For the molecule `O=S(=O)(c1ccccc1)n1cc(C2=NN(c3ccccc3)C(c3ccc(Cl)cc3)C2)c2ccccc21` (stereo not drawn), in experiment [1], the Activity is < 40%. In experiment [2], the outcome was inactive.

With `O=S(=O)(c1cccc2ccccc12)n1cc(C2=NN(c3ccccc3)C(c3ccccc3Br)C2)c2ccccc21` (stereo not drawn), the Activity in experiment [1] is < 40%. Besides, in experiment [2], the result was inactive.

Consider `COc1ccc(C2CC(c3cn(S(=O)(=O)c4ccccc4)c4ccccc34)=NN2c2ccccc2)cc1` (stereo not drawn), for which the Activity in experiment [1] was 40 to 79%. Moreover, the result in experiment [2] was inactive.

Regarding `Cc1ccc(C2CC(c3cn(S(=O)(=O)c4ccccc4)c4ccccc34)=NN2c2ccccc2)cc1` (stereo not drawn), the result in experiment [6] was Active. In addition, the Activity in experiment [1] was < 40%. In addition, in experiment [2], the outcome was inactive.

As to `O=S(=O)(c1cccc2ccccc12)n1cc(C2=NN(c3ccccc3)C(c3ccccc3)C2)c2ccccc21` (stereo not drawn), the Activity in experiment [1] was < 40%. The result in experiment [2] was inactive.

With `COc1ccc(C2CC(c3cn(S(=O)(=O)c4ccc(C)cc4)c4ccccc34)=NN2c2ccccc2)cc1` (stereo not drawn), the Activity in experiment [1] was < 40%. For the same molecule, in experiment [2], the outcome was inactive.
